Results taken from ChEMBL document CHEMBL1781959, “Synthesis and in vitro antitumor activity of substituted quinazoline and quinoxaline derivatives: search for anticancer agent” (Eur J Med Chem, 2011).

Assays:
Format in all cases: functional
SF-539 = experiment: Anticancer activity against human SF539 cells assessed as cell growth promotion at 10^-5 M after 48 hrs by SRB assay relative to control
MDA-MB-468 = experiment: Anticancer activity against human MDA-MB-468 cells assessed as cell growth promotion at 10^-5 M after 48 hrs by SRB assay relative to control
786-0 = experiment: Anticancer activity against human 786-0 cells assessed as cell growth promotion at 10^-5 M after 48 hrs by SRB assay relative to control
Malme-3M = experiment: Anticancer activity against human MALME-3M cells assessed as cell growth promotion at 10^-5 M after 48 hrs by SRB assay relative to control
CAKI-1 = experiment: Anticancer activity against human Caki1 cells assessed as cell growth promotion at 10^-5 M after 48 hrs by SRB assay relative to control
A549 = experiment: Anticancer activity against human A549 cells assessed as cell growth promotion at 10^-5 M after 48 hrs by SRB assay relative to control
SN12C = experiment: Anticancer activity against human SN12C cells assessed as cell growth promotion at 10^-5 M after 48 hrs by SRB assay relative to control
MDA-MB-231 = experiment: Anticancer activity against human MDA-MB-231 cells assessed as cell growth promotion at 10^-5 M after 48 hrs by SRB assay relative to control
HCT-15 = experiment: Anticancer activity against human HCT15 cells assessed as cell growth promotion at 10^-5 M after 48 hrs by SRB assay relative to control
M14 = experiment: Anticancer activity against human M14 cells assessed as cell growth promotion at 10^-5 M after 48 hrs by SRB assay relative to control
OVCAR-3 = experiment: Anticancer activity against human OVCAR3 cells assessed as cell growth promotion at 10^-5 M after 48 hrs by SRB assay relative to control
NCI-H322M = experiment: Anticancer activity against human NCI-H322M cells assessed as cell growth promotion at 10^-5 M after 48 hrs by SRB assay relative to control
DU-145 = experiment: Anticancer activity against human DU145 cells assessed as cell growth promotion at 10^-5 M after 48 hrs by SRB assay relative to control
[1] = Anticancer activity against human […] cells assessed as cell growth promotion at 10^-5 M after 48 hrs by SRB assay relative to control
TK-10 = experiment: Anticancer activity against human TK10 cells assessed as cell growth promotion at 10^-5 M after 48 hrs by SRB assay relative to control
U-251 = experiment: Anticancer activity against human U251 cells assessed as cell growth promotion at 10^-5 M after 48 hrs by SRB assay relative to control
EKVX = experiment: Anticancer activity against human EKVX cells assessed as cell growth promotion at 10^-5 M after 48 hrs by SRB assay relative to control
NCI-H23 = experiment: Anticancer activity against human NCI-H23 cells assessed as cell growth promotion at 10^-5 M after 48 hrs by SRB assay relative to control
PC-3 = experiment: Anticancer activity against human PC3 cells assessed as cell growth promotion at 10^-5 M after 48 hrs by SRB assay relative to control
RXF 393 = experiment: Anticancer activity against human RXF393 cells assessed as cell growth promotion at 10^-5 M after 48 hrs by SRB assay relative to control
ACHN = experiment: Anticancer activity against human ACHN cells assessed as cell growth promotion at 10^-5 M after 48 hrs by SRB assay relative to control
SR = experiment: Anticancer activity against human SR cells assessed as cell growth promotion at 10^-5 M after 48 hrs by SRB assay relative to control
NCI-H226 = experiment: Anticancer activity against human NCI-H226 cells assessed as cell growth promotion at 10^-5 M after 48 hrs by SRB assay relative to control
HCT-116 = experiment: Anticancer activity against human HCT116 cells assessed as cell growth promotion at 10^-5 M after 48 hrs by SRB assay relative to control
K562 = experiment: Anticancer activity against human K562 cells assessed as cell growth promotion at 10^-5 M after 48 hrs by SRB assay relative to control
MDA-MB-435 = experiment: Anticancer activity against human MDA-MB-435 cells assessed as cell growth promotion at 10^-5 M after 48 hrs by SRB assay relative to control
UACC-62 = experiment: Anticancer activity against human UACC62 cells assessed as cell growth promotion at 10^-5 M after 48 hrs by SRB assay relative to control
MOLT-4 = experiment: Anticancer activity against human MOLT4 cells assessed as cell growth promotion at 10^-5 M after 48 hrs by SRB assay relative to control
CCRF-CEM = experiment: Anticancer activity against human CCRF-CEM cells assessed as cell growth promotion at 10^-5 M after 48 hrs by SRB assay relative to control
UO-31 = experiment: Anticancer activity against human UO31 cells assessed as cell growth promotion at 10^-5 M after 48 hrs by SRB assay relative to control
OVCAR-5 = experiment: Anticancer activity against human OVCAR5 cells assessed as cell growth promotion at 10^-5 M after 48 hrs by SRB assay relative to control
HOP-62 = experiment: Anticancer activity against human HOP62 cells assessed as cell growth promotion at 10^-5 M after 48 hrs by SRB assay relative to control
UACC-257 = experiment: Anticancer activity against human UACC257 cells assessed as cell growth promotion at 10^-5 M after 48 hrs by SRB assay relative to control
COLO 205 = experiment: Anticancer activity against human COLO205 cells assessed as cell growth promotion at 10^-5 M after 48 hrs by SRB assay relative to control
KM12 = experiment: Anticancer activity against human KM12 cells assessed as cell growth promotion at 10^-5 M after 48 hrs by SRB assay relative to control
SNB-19 = experiment: Anticancer activity against human SNB19 cells assessed as cell growth promotion at 10^-5 M after 48 hrs by SRB assay relative to control
HCC 2998 = experiment: Anticancer activity against human HCC2998 cells assessed as cell growth promotion at 10^-5 M after 48 hrs by SRB assay relative to control
SF-295 = experiment: Anticancer activity against human SF295 cells assessed as cell growth promotion at 10^-5 M after 48 hrs by SRB assay relative to control
SK-MEL-5 = experiment: Anticancer activity against human SK-MEL-5 cells assessed as cell growth promotion at 10^-5 M after 48 hrs by SRB assay relative to control
HT-29 = experiment: Anticancer activity against human HT-29 cells assessed as cell growth promotion at 10^-5 M after 48 hrs by SRB assay relative to control
SK-MEL-28 = experiment: Anticancer activity against human SK-MEL-28 cells assessed as cell growth promotion at 10^-5 M after 48 hrs by SRB assay relative to control
HL-60(TB) = experiment: Anticancer activity against human HL-60(TB) cells assessed as cell growth promotion at 10^-5 M after 48 hrs by SRB assay relative to control
How it was run: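 NCI-60 single-dose screen: compound at 10^-5 M, 48 h at 37 °C, 5% CO2; cells grown in RPMI 1640 with 5% FBS and 2 mM L-glutamine, pre-incubated 24 h before dosing. Adherent cells fixed with cold TCA; endpoint is sulforhodamine B protein staining. Percent growth of treated cells is reported relative to untreated control.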

NCI/ADR-RES = experiment: Anticancer activity against human NCI/ADR-RES cells assessed as cell growth promotion at 10^-5 M after 48 hrs by SRB assay relative to control
LOX IMVI = experiment: Anticancer activity against human LOXIMVI cells assessed as cell growth promotion at 10^-5 M after 48 hrs by SRB assay relative to control
SF-268 = experiment: Anticancer activity against human SF268 cells assessed as cell growth promotion at 10^-5 M after 48 hrs by SRB assay relative to control
MCF7 = experiment: Anticancer activity against human MCF7 cells assessed as cell growth promotion at 10^-5 M after 48 hrs by SRB assay relative to control
IGROV-1 = experiment: Anticancer activity against human IGROV1 cells assessed as cell growth promotion at 10^-5 M after 48 hrs by SRB assay relative to control
OVCAR-8 = experiment: Anticancer activity against human OVCAR8 cells assessed as cell growth promotion at 10^-5 M after 48 hrs by SRB assay relative to control

Question: Which Activity (SF-539) does the source give for `Brc1cccc(/C=C/c2nc3ccccc3nc2SCc2nc3ccccc3[nH]2)c1` here?
Answer: 101%

Question: What about the Activity (MDA-MB-468) of the same molecule?
Answer: 101%

Question: What about the Activity (786-0) of the same molecule?
Answer: 95.67%

Question: What about the Activity (Malme-3M) of the same molecule?
Answer: 86.98%

Question: What about the Activity (CAKI-1) of the same molecule?
Answer: 69.32%

Question: And the Activity (A549)?
Answer: 100%

Question: And the Activity (SN12C)?
Answer: 88.36%

Question: What about the Activity (MDA-MB-231) of the same molecule?
Answer: 93.29%

Question: And the Activity (HCT-15)?
Answer: 101%

Question: And the Activity (M14)?
Answer: 102%

Question: What about the Activity (OVCAR-3) of the same molecule?
Answer: 92.52%

Question: And the Activity (NCI-H322M)?
Answer: 95.01%

Question: What about the Activity (DU-145) of the same molecule?
Answer: 97.76%

Question: And the Activity [1]?
Answer: 108%

Question: And the Activity (TK-10)?
Answer: 103%

Question: And the Activity (U-251)?
Answer: 90.27%

Question: What about the Activity (EKVX) of the same molecule?
Answer: 79.01%

Question: And the Activity (NCI-H23)?
Answer: 93.86%

Question: And the Activity (PC-3)?
Answer: 125%

Question: What about the Activity (RXF 393) of the same molecule?
Answer: 105%

Question: And the Activity (ACHN)?
Answer: 102%

Question: What about the Activity (SR) of the same molecule?
Answer: 97.29%

Question: What about the Activity (NCI-H226) of the same molecule?
Answer: 96.35%

Question: And the Activity (HCT-116)?
Answer: 78.83%

Question: What about the Activity (K562) of the same molecule?
Answer: 79.2%

Question: What about the Activity (MDA-MB-435) of the same molecule?
Answer: 90.95%

Question: And the Activity (UACC-62)?
Answer: 79.86%

Question: And the Activity (MOLT-4)?
Answer: 84.4%

Question: What about the Activity (CCRF-CEM) of the same molecule?
Answer: 99.77%

Question: And the Activity (UO-31)?
Answer: 63.7%

Question: And the Activity (OVCAR-5)?
Answer: 94.9%

Question: And the Activity (HOP-62)?
Answer: 97.73%

Question: And the Activity (UACC-257)?
Answer: 93.79%

Question: What about the Activity (COLO 205) of the same molecule?
Answer: 119%

Question: What about the Activity (KM12) of the same molecule?
Answer: 90.27%

Question: What about the Activity (SNB-19) of the same molecule?
Answer: 94.19%

Question: What about the Activity (HCC 2998) of the same molecule?
Answer: 99.44%

Question: What about the Activity (SF-295) of the same molecule?
Answer: 100%

Question: What about the Activity (SK-MEL-5) of the same molecule?
Answer: 96.24%

Question: What about the Activity (HT-29) of the same molecule?
Answer: 94.19%

Question: What about the Activity (SK-MEL-28) of the same molecule?
Answer: 86.57%

Question: What about the Activity (HL-60(TB)) of the same molecule?
Answer: 96.53%

Question: And the Activity (NCI/ADR-RES)?
Answer: 89.75%

Question: What about the Activity (LOX IMVI) of the same molecule?
Answer: 91.83%

Question: What about the Activity (SF-268) of the same molecule?
Answer: 94.82%

Question: What about the Activity (MCF7) of the same molecule?
Answer: 61.74%

Question: And the Activity (IGROV-1)?
Answer: 101%

Question: And the Activity (OVCAR-8)?
Answer: 97.32%
